Reference: ChEMBL document CHEMBL1833818, “Synthesis of phenanthroindolizidine alkaloids and evaluation of their antitumor activities and toxicities” (Bioorg Med Chem Lett, 2011)

Assays:
A549 = test: Cytotoxicity against human A549 cells after 96 hrs by […] assay; assay type: functional, cell-based; settings: A549, 96 h
Procedure, shortened: (§1)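 Exponentially growing cells seeded at 10³ cells/well; serially diluted compounds added next day, 96 h exposure. Tetrazolium reagent (2-(2-methoxy-4-nitrophenyl)-3-(4-nitrophenyl)-5-(2,4-disulfophenyl)-2H-tetrazolium) added, 1 h at 37 °C, absorbance 450 nm. IC50 = concentration inhibiting growth 50% versus solvent-treated cells.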

HT-29 = test: Cytotoxicity against human HT-29 cells after 96 hrs by […] assay; assay type: functional, cell-based; settings: HT-29, 96 h; procedure, shortened: as §1
HCT-116 [1] = test: Cytotoxicity against human HCT116 cells after 96 hrs by […] assay; assay type: functional, cell-based; settings: HCT-116, 96 h; procedure, shortened: as §1
HCT-116 [2] = test: Antitumor activity against human HCT116 cells xenografted in nude mouse assessed as tumor growth inhibition at 200 mg/kg, ip administered 10 times on days 1 to 5 and 8 to 12 measured on day 21 post-implantation relative to control; assay type: functional; settings: HCT-116, ip, 504 h, route intraperitoneal, read-out: GI
Procedure, shortened: (§2)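 HCT116 cells (2 × 10⁶/mouse) implanted s.c. in 6-week-old male nude mice; groups of 5 formed when estimated tumor volume reached about 100 mm³ (day 0). Dosing i.p. on days 1–5 and 8–12. Tumors excised and weighed day 21 after inoculation; inhibition rate (%) = [1 − mean tumor weight treated/mean tumor weight control] × 100.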

Mus musculus [3] = test: Toxicity in human HCT116 cells xenografted nude mouse assessed as mortality at 200 mg/kg, ip; assay type: organism-based, HCT-116; design: dose 200 mg/kg, route intraperitoneal; settings: in vivo
Procedure, shortened: (§3)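 HCT116 cells, 2 × 10⁶ per mouse, implanted s.c. in 6-week-old male nude mice. Mice were grouped 5 per group once the estimated tumour volume reached about 100 mm³ (day 0). Samples were given i.p. 10 times, on days 1–5 and 8–12. Tumours were excised and weighed on day 21 after inoculation. Mortality was recorded per group.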

HCT-116 [4] = test: Antitumor activity against human HCT116 cells xenografted in nude mouse assessed as tumor growth inhibition at 100 mg/kg, ip administered 10 times on days 1 to 5 and 8 to 12 measured on day 21 post-implantation relative to control; assay type: functional; settings: HCT-116, ip, 504 h, route intraperitoneal, read-out: GI; procedure, shortened: as §2
Mus musculus [5] = test: Toxicity in human HCT116 cells xenografted nude mouse assessed as mortality at 100 mg/kg, ip; assay type: organism-based, HCT-116; design: dose 100 mg/kg, route intraperitoneal; settings: in vivo; procedure, shortened: as §3
[6] = Toxicity in human HCT116 cells xenografted nude mouse assessed as mortality at 6.25 mg/kg, ip; assay type: organism-based, HCT-116; design: dose 6.25 mg/kg, route intraperitoneal; settings: in vivo, read-out: Activity; procedure, shortened: as §3
[7] = Antitumor activity against mouse Meth-A cells xenografted in BALB/c mouse assessed as tumor growth inhibition at 25 mg/kg, iv administered on day 1, 5, 9 and measured on day 21 post-implantation relative to control; assay type: functional; settings: read-out: GI
Procedure, shortened: (§4)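 Meth A sarcoma cells (2.5 × 10⁵/mouse) inoculated s.c. into 7-week-old male BALB/c mice, 5 per group; i.v. injection on days 1, 5 and 9. Tumors excised and weighed on day 21 post-inoculation; inhibition rate (%) = [1 − mean tumor weight treated/mean tumor weight control] × 100. Mortality also recorded.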

[8] = Antitumor activity against mouse Meth-A cells xenografted in BALB/c mouse assessed as tumor growth inhibition at 50 mg/kg, iv administered on day 1, 5, 9 and measured on day 21 post-implantation relative to control; assay type: functional; settings: read-out: GI; procedure, shortened: as §4
Mus musculus [9] = test: Toxicity in mouse Meth-A cells xenografted BALB/c mouse assessed as mortality at 25 mg/kg, iv; assay type: organism-based; design: dose 25 mg/kg, route intravenous; settings: in vivo
Procedure, shortened: (§5)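 Meth A sarcoma cells, 2.5 × 10⁵ per mouse, inoculated s.c. into 7-week-old male BALB/c mice, 5 per group. Samples were injected i.v. on days 1, 5 and 9. Tumours were excised and weighed on day 21 after inoculation. Mortality was recorded per group as deaths/5.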

Mus musculus [10] = test: Toxicity in mouse Meth-A cells xenografted BALB/c mouse assessed as mortality at 50 mg/kg, iv; assay type: organism-based; design: dose 50 mg/kg, route intravenous; settings: in vivo; procedure, shortened: as §5
[11] = Antitumor activity against mouse Meth-A cells xenografted in BALB/c mouse assessed as tumor growth inhibition at 100 mg/kg, iv administered on day 1, 5, 9 and measured on day 21 post-implantation relative to control; assay type: functional; settings: read-out: GI; procedure, shortened: as §4
Mus musculus [12] = test: Toxicity in mouse Meth-A cells xenografted BALB/c mouse assessed as mortality at 100 mg/kg, iv; assay type: organism-based; design: dose 100 mg/kg, route intravenous; settings: in vivo; procedure, shortened: as §5
HCT-116 [13] = test: Antitumor activity against human HCT116 cells xenografted in nude mouse assessed as tumor growth inhibition at 135 mg/kg, ip administered 10 times on days 1 to 5 and 8 to 12 measured on day 21 post-implantation relative to control; assay type: functional; settings: HCT-116, ip, 504 h, route intraperitoneal, read-out: GI; procedure, shortened: as §2
Mus musculus [14] = test: Toxicity in human HCT116 cells xenografted nude mouse assessed as mortality at 135 mg/kg, ip; assay type: organism-based, HCT-116; design: dose 135 mg/kg, route intraperitoneal; settings: in vivo; procedure, shortened: as §3

Structure (SMILES)	IC50 (A549) [nM]	IC50 (HT-29) [nM]	IC50 (HCT-116 [1]) [nM]	also measured
COc1cc2c3c(c4ccc(O)cc4c2cc1OC)[C@@H](O)[C@H]1CCCN1C3	30.6	37	32.4	
COc1ccc2c3c(c4cc(OC)c(OC)cc4c2c1)CN1CCC[C@H]1C3	43.8	45.1	41.7	
COc1cc2c3c(c4ccc(O)cc4c2cc1OC)C[C@H]1CCCN1C3	58.2	158	59.9	
COc1cc2c3c(c4cc(O)ccc4c2cc1OC)C[C@@H]1CCCN1C3	21.6	32.1	23.5	
COc1cc2c3c(c4cccc(O)c4c2cc1OC)C[C@@H]1CCCN1C3	5.5	452	4.7	
COc1cc2c3c(c4ccc(OC(C)=O)cc4c2cc1OC)C[C@@H]1CCCN1C3	2.8	3.5	2	inhibition in vivo at 200 mg/kg (HCT-116 [2]): 34.7%; Activity (Mus musculus [3]): Non-toxic
COc1cc2c3c(c4ccccc4c2cc1OC)C[C@@H]1CCCN1C3	48.9	57.1	49.6	inhibition in vivo at 100 mg/kg (HCT-116 [4]): 21%; Activity (Mus musculus [5]): Non-toxic
COc1cc2c3c(c4ccc(F)cc4c2cc1OC)C[C@@H]1CCCN1C3	51	58.9	48.1	inhibition in vivo at 100 mg/kg (HCT-116 [4]): 30.7%; Activity (Mus musculus [5]): Non-toxic; Activity (Mus musculus [3]): Toxic; mortality [6]: 10%
CCc1ccc2c3c(c4cc(OC)c(OC)cc4c2c1)CN1CCC[C@H]1C3	441	484	403	
CCOc1cc2c3c(c4ccc(O)cc4c2cc1OCC)C[C@@H]1CCCN1C3	42.2	80.5	38.8	
Oc1ccc2c3c(c4cc5c(cc4c2c1)OCO5)CN1CCC[C@H]1C3	392	879	377	
COc1cc2c3c(c4ccc(O)cc4c2cc1OC)[C@@H](O)[C@@H]1CCCN1C3	52.3	53.6	44.4	
COc1cc2c3c(c4ccc(O)cc4c2cc1OC)[C@H](O)[C@H]1CCCN1C3	818	935	671	
COc1cc2c3c(c4ccc(O)cc4c2cc1OC)C[C@@H]1CCCN1C3	0.6	1.8	0.5	inhibition in vivo at 25 mg/kg [7]: 46.9%; inhibition in vivo at 50 mg/kg [8]: 70.8%; Activity (Mus musculus [9]): Non-toxic; Activity (Mus musculus [10]): Non-toxic; inhibition in vivo at 100 mg/kg (HCT-116 [4]): 35.7%; inhibition in vivo at 200 mg/kg (HCT-116 [2]): 48.7%; Activity (Mus musculus [5]): Non-toxic; Activity (Mus musculus [3]): Non-toxic
CCc1c2c(nc3ccc(OC(=O)N4CCC(N5CCCCC5)CC4)cc13)-c1cc3c(c(=O)n1C2)COC(=O)[C@]3(O)CC.Cl				inhibition in vivo at 50 mg/kg [8]: 46.2%; inhibition in vivo at 100 mg/kg [11]: 78.3%; Activity (Mus musculus [10]): Non-toxic; Activity (Mus musculus [12]): Non-toxic; inhibition in vivo at 135 mg/kg (HCT-116 [13]): 77%; Activity (Mus musculus [14]): Non-toxic
COc1cc2c3c(c4ccc(O)cc4c2cc1OC)[C@H](O)[C@@H]1CCCN1C3 [TYLOPHORIDICINE E]	2.7	2.9	1.3	inhibition in vivo at 25 mg/kg [7]: 30.6%; Activity (Mus musculus [9]): Non-toxic; Activity (Mus musculus [10]): Toxic
